Data as given in ChEMBL document CHEMBL1155568, “Biological characterization of fusapyrone and deoxyfusapyrone, two bioactive secondary metabolites of Fusarium semitectum” (J Nat Prod, 2000).
Values after ≈ are worked out from the molar mass of the structure shown.

Experiments:
[1] = Toxicity against Artemia salina larvae; assay type: organism-based; conditions: in vivo
Method in brief: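 Quadruplicate wells; mortality counted after 24 and 36 h at 27 °C. LC50 from probit analysis of dose-mortality data from six independent experiments.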

[2] = test system: Starmera dryadoides; experiment: Antifungal activity against Pichia dryadoides ITEM 1663 at 15 ug/disk by paper disk method; assay type: functional
Method in brief: (§1)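 Agar overlay disk diffusion on plant-derived filamentous fungi and yeasts: 0.7% water-agar seeded with 10^4 conidia/mL or a yeast cell suspension, poured over PDA. 6-mm cellulose disks were loaded from methanolic solutions and air-dried, with nystatin as comparator. Plates ran 24-72 h at 25 °C; inhibition halo was measured over three disks. Agar beneath disks was subcultured on PDA to separate fungicidal from fungistatic, scored in four classes; run twice, averaged.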

[3] = test system: Pichia kluyveri; experiment: Antifungal activity against Pichia kluyveri ITEM 1649 at 15 ug/disk by paper disk method; assay type: functional; method in brief: as §1
[4] = test system: Aspergillus flavus; experiment: Antifungal activity against Aspergillus flavus ITEM 9 at 15 ug/disk by paper disk method; assay type: functional
Method in brief: (§2)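 Agar diffusion: a 0.7% water-agar overlay carrying 10^4 conidia/mL (or yeast cells) is poured on PDA. 6-mm cellulose disks loaded with methanolic compound at 5 or 15 µg/disk are air-dried and applied, with nystatin as comparator. Plates incubated 24-72 h at 25 °C; inhibition halo diameter read from three disks. Agar under each disk is subcultured on PDA to score fungicidal/fungistatic effect. Experiment run twice and averaged.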

[5] = test system: Cladosporium cladosporioides; experiment: Antifungal activity against Cladosporium cladosporioides ITEM 2079 at 15 ug/disk by paper disk method; assay type: functional; method in brief: as §2
[6] = test system: Fusarium oxysporum; experiment: Antifungal activity against Fusarium oxysporum ITEM 1462 at 15 ug/disk by paper disk method; assay type: functional; method in brief: as §2
[7] = test system: Cladosporium cucumerinum; experiment: Antifungal activity against Cladosporium cucumerinum ITEM 2095 at 15 ug/disk by paper disk method; assay type: functional; method in brief: as §2
[8] = test system: Alternaria citri; experiment: Antifungal activity against Alternaria citri ITEM 466 at 15 ug/disk by paper disk method; assay type: functional
Method in brief: (§3)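 Agar overlay diffusion: 0.7% water-agar with 10^4 conidia/mL of test fungus poured over PDA; 6-mm cellulose disks impregnated with methanolic compound solution, air-dried. Incubated 25 °C for 24-72 h by fungus; growth-inhibition halo diameter from three replicate disks. Agar under disks then subcultured on PDA to score fungicidal/fungistatic classes. Repeated twice, averaged.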

[9] = test system: Botrytis cinerea; experiment: Antifungal activity against Botrytis cinerea ITEM 966 at 15 ug/disk by paper disk method; assay type: functional; method in brief: as §2
[10] = test system: Fusarium verticillioides; experiment: Antifungal activity against Fusarium moniliforme ITEM 1497 at 15 ug/disk by paper disk method; assay type: functional; method in brief: as §2
[11] = test system: Alternaria alternata; experiment: Antifungal activity against Alternaria alternata ITEM 526 at 15 ug/disk by paper disk method; assay type: functional; method in brief: as §2
[12] = test system: Colletotrichum gloeosporioides; experiment: Antifungal activity against Colletotrichum gloeosporioides ITEM 1729 at 15 ug/disk by paper disk method; assay type: functional; method in brief: as §2
[13] = test system: Penicillium brevicompactum; experiment: Antifungal activity against Penicillium brevicompactum ITEM 449 at 15 ug/disk by paper disk method; assay type: functional; method in brief: as §1
[14] = test system: Meyerozyma guilliermondii; experiment: Antifungal activity against Pichia guilliermondii ITEM 1644 at 15 ug/disk by paper disk method; assay type: functional; method in brief: as §1
[15] = test system: Fusarium oxysporum; experiment: Antifungal activity against Fusarium oxysporum ITEM 149 at 15 ug/disk by paper disk method; assay type: functional; method in brief: as §2
[16] = test system: Penicillium verrucosum; experiment: Antifungal activity against Penicillium verrucosum ITEM 439 at 15 ug/disk by paper disk method; assay type: functional; method in brief: as §1
[17] = test system: Fusarium oxysporum f. sp. lycopersici; experiment: Antifungal activity against Fusarium oxysporum f. sp. lycopersici ITEM 1462 at 15 ug/disk by paper disk method; assay type: functional; method in brief: as §2
[18] = test system: Fusarium subglutinans; experiment: Antifungal activity against Fusarium subglutinans at 15 ug/disk by paper disk method; assay type: functional; method in brief: as §2
[19] = test system: Kluyveromyces lactis; experiment: Antifungal activity against Kluyveromyces lactis ITEM 1656 at 15 ug/disk by paper disk method; assay type: functional; method in brief: as §1
[20] = test system: Candida maltosa; experiment: Antifungal activity against Candida maltosa ITEM 1639 at 15 ug/disk by paper disk method; assay type: functional; method in brief: as §2
[21] = test system: Botrytis cinerea; experiment: Antifungal activity against Botrytis cinerea at 15 ug/disk by paper disk method; assay type: functional; method in brief: as §2
[22] = test system: Ascochyta rabiei; experiment: Antifungal activity against Ascochyta rabiei ITEM 1067 at 15 ug/disk by paper disk method; assay type: functional; method in brief: as §2
[23] = test system: Wickerhamomyces anomalus; experiment: Antifungal activity against Pichia anomala ITEM 1625 at 15 ug/disk by paper disk method; assay type: functional; method in brief: as §1
[24] = test system: Fusarium graminearum; experiment: Antifungal activity against Fusarium graminearum ITEM 2 at 15 ug/disk by paper disk method; assay type: functional; method in brief: as §3
[25] = test system: Alternaria alternata; experiment: Antifungal activity against Alternaria alternata ITEM 468 at 15 ug/disk by paper disk method; assay type: functional; method in brief: as §2
[26] = test system: Saccharomyces cerevisiae; experiment: Antifungal activity against Saccharomyces cerevisiae ITEM 1633 at 15 ug/disk by paper disk method; assay type: functional; method in brief: as §1
[27] = test system: Fusarium incarnatum; experiment: Antifungal activity against Fusarium semitectum ITEM 393 at 15 ug/disk by paper disk method; assay type: functional; method in brief: as §2
[28] = test system: Alternaria alternata; experiment: Antifungal activity against Alternaria alternata ITEM 750 at 15 ug/disk by paper disk method; assay type: functional; method in brief: as §2
[29] = test system: Kluyveromyces marxianus; experiment: Antifungal activity against Kluyveromyces fragilis ITEM 1657 at 15 ug/disk by paper disk method; assay type: functional; method in brief: as §1
[30] = test system: Wickerhamomyces anomalus; experiment: Antifungal activity against Pichia anomala ITEM 1661 at 15 ug/disk by paper disk method; assay type: functional; method in brief: as §1
[31] = test system: Alternaria alternata; experiment: Antifungal activity against Alternaria alternata ITEM 511 at 15 ug/disk by paper disk method; assay type: functional; method in brief: as §2
[32] = test system: Fusarium acuminatum; experiment: Antifungal activity against Fusarium acuminatum ITEM 795 at 15 ug/disk by paper disk method; assay type: functional; method in brief: as §2
[33] = test system: Aspergillus parasiticus; experiment: Antifungal activity against Aspergillus parasiticus ITEM 11 at 15 ug/disk by paper disk method; assay type: functional; method in brief: as §2
[34] = test system: Plenodomus tracheiphilus; experiment: Antifungal activity against Phoma tracheiphilla ITEM 1605 at 15 ug/disk by paper disk method; assay type: functional; method in brief: as §1
[35] = test system: Meyerozyma guilliermondii; experiment: Antifungal activity against Candida guilliermondii ITEM 1638 at 15 ug/disk by paper disk method; assay type: functional; method in brief: as §2
[36] = test system: Rhodotorula mucilaginosa; experiment: Antifungal activity against Rhodotorula pilimanae at 15 ug/disk by […]; assay type: functional
[37] = test system: Solanum lycopersicum; experiment: Phytotoxicity in tomato leaf assessed as chlorosis in the leaf at 10^-5 M by tomato cutting assay; assay type: organism-based; conditions: in vivo, 10 µM
Method in brief: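 Young greenhouse tomato plants cut with razor; stems immersed in toxin solutions (10^-3 to 10^-6 M; compound in small MeOH volume diluted with water) 24 h at 22 °C, 12-h photoperiod, fluorescent light. Then moved to distilled water 48 h under same conditions; symptoms (e.g. chlorosis, wilting) scored visually.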

Work on CC(=O)OC[C@@H](C)C1=C(O)C(=O)[C@@]2(C)C/C=C(\C)CC/C=C(\C)CC[C@H](O)/C(C)=C/C[C@H]12 [FUSAPROLIFERIN] yielded an LC50 [1] of 23.7 µg/mL (≈ 53.3 µM).

NYSTATIN showed an inhibition zone (IZ) [2] of 19 mm, an Activity [3] of 16.5 mm and an inhibition zone (IZ) [4] of 29 mm. The inhibition zone (IZ) [5] was 37.3 mm, the inhibition zone (IZ) [6] was 20 mm and the inhibition zone (IZ) [7] was 32.7 mm. It also gave an inhibition zone (IZ) [8] of 30 mm, an inhibition zone (IZ) [9] of 31.2 mm and an inhibition zone (IZ) [10] of 18.7 mm. The inhibition zone (IZ) [11] was 28.7 mm, the inhibition zone (IZ) [12] was 38.2 mm and the inhibition zone (IZ) [13] was 18.3 mm. For the same molecule, the inhibition zone (IZ) [14] was 18.5 mm, the inhibition zone (IZ) [15] was 19.5 mm and the inhibition zone (IZ) [16] was 28.2 mm. The inhibition zone (IZ) [17] was 21.7 mm, the Activity [18] was 24 mm and the inhibition zone (IZ) [19] was 18 mm. It also gave an inhibition zone (IZ) [20] of 20 mm, an inhibition zone (IZ) [21] of 31 mm and an inhibition zone (IZ) [22] of 38.5 mm. It also gave an inhibition zone (IZ) [23] of 18.8 mm, an inhibition zone (IZ) [24] of 25.9 mm and an inhibition zone (IZ) [25] of 30.2 mm. It also gave an inhibition zone (IZ) [26] of 21 mm, an inhibition zone (IZ) [27] of 27 mm and an inhibition zone (IZ) [28] of 29.2 mm. It also gave an inhibition zone (IZ) [29] of 19.5 mm, an inhibition zone (IZ) [30] of 15 mm and an inhibition zone (IZ) [31] of 32.2 mm. It also gave an inhibition zone (IZ) [32] of 20.8 mm, an inhibition zone (IZ) [33] of 28.7 mm and an inhibition zone (IZ) [34] of 31.8 mm. For the same molecule, the inhibition zone (IZ) [35] was 20 mm and the inhibition zone (IZ) [36] was 28.5 mm.

For CCCCc1ccc(C(=O)O)nc1 [FUSARIC ACID], the Activity [37] was “Active”.
